High-throughput results (PubChem BioAssay)
An excerpt weighted towards active compounds, which were near 3.8% of everything screened.
DENV2 CPE rescue = inhibitors of DENV2 cytopathic effect, primary screen, cell-based, plate reader, single concentration; AID 651640, 2012; CPE inhibition, % at 9.99 µM; DENV2-infected cells, cytopathic effect rescue; 350,000 tested, 1.7% active; in the data active = CPE inhibition above about 20%, passing the limit was not always enough; inconclusive = no clear call, values can overlap the other calls; tested in BHK-21 cells;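 also: 0% = median of neutral control wells and 100% = median of positive control wells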
SIRT5 block = SIRT5 desuccinylase inhibitors, primary screen, biochemical, fluorescence imaging, single point, set 5; inhibition, % at 15 µM; AID 652115, 2013; Purified SirT5, succinyl-peptide AMC, trypsin-coupled fluorescence; NAD-dependent protein deacylase sirtuin-5, mitochondrial (Homo sapiens), Q9NXA8; 330,000 tested, 1.1% active; in the data active = inhibition above about 15%; inconclusive = no clear call, values can overlap the other calls
Target sequence (Q9NXA8 whole entry, looked up): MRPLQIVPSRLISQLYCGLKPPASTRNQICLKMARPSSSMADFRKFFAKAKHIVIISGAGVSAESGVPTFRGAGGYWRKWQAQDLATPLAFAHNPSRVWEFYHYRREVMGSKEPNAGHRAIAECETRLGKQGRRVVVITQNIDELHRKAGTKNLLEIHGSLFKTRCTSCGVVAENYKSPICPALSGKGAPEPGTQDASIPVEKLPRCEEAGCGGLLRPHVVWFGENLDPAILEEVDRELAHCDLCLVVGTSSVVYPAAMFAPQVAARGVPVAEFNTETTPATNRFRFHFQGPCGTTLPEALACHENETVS
FGF22 binding = binders of human FGF22 protein, primary screen, FGF22 synaptogenesis inhibitor project, biophysical, thermal shift, single point | recombinant FGF22 thermal shift, SYPRO orange fluorescence; percent of sucrose octasulfate shift, DMSO zero | activity (Tm shift, normalised), % at 9.99 µM | 340,000 tested, 1.5% active | Fibroblast growth factor 22 (Homo sapiens), Q9HCT0;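 active = mean Tm shift, scaled 0 neutral to 100 positive control, at about 1.3% or above, every replicate too, limit read from the data; inconclusive = no clear call, values can overlap the other calls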
Target sequence (Q9HCT0 whole entry, looked up): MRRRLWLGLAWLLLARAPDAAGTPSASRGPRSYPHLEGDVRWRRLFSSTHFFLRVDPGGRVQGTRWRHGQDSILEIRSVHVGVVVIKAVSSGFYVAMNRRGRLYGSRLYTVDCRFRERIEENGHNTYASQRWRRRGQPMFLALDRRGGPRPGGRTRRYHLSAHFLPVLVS
Xi reactivation = activators of inactive X chromosome reactivation, primary screen, imaging, XiGFP fibroblasts, GFP high-content imaging, set 2 | XiGFP mouse fibroblasts, % GFP-positive cells imaging, 3 d; cells co-treated with 5-aza-dC sensitizer; scaled so ellipticine positive control = 100% | 360,000 tested, 0.055% active | activation, % at 7.58 µM;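 active = mean normalized replicate activation at least 10% and every replicate at or above 10%; inconclusive = only one of the two criteria met; inactive = mean below 10% and not all replicates reach 10%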;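 also: 0% = median of on-plate neutral control wells and 100% = ellipticine 6 µM median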
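Material: XiGFP fibroblasts, SV40-immortalized; Buffer or medium: DMEM containing 5-aza-dC; Compound dosing: single point; Times: 3 days compound exposure.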
ARNT-TACC3 inh = disruptors of ARNT/TACC3 protein interaction, primary screen, biochemical, AlphaScreen, single concentration; AlphaScreen His-ARNT PAS-B/GST-TACC3 binding, luminescence; TACC3 fragment carries E629A point mutation; inhibition, % at 9.99 µM; 390,000 tested, 0.66% active;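 active = mean inhibition of replicates at least 50% and at least half of replicates each reaching 50%; inconclusive = half or more replicates reach 50% but mean below 50%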;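 also: 0% = complete ARNT plus TACC3 wells and 100% = ARNT alone without TACC3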
FN deposition inh = inhibitors of fibronectin matrix deposition, primary screen, AH1F cells, Alexa488-fibronectin fluorescence, plate reader; AH1F fibroblasts, overnight; AID 743247, 2014; inhibition, % at 12.6 µM; 350,000 tested, 0.086% active;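 active = mean inhibition across replicates of 30% or more, regardless of how many single replicates reach that level; inconclusive = mean under 30% yet at least half of replicates reach 30%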;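 also: positive control wells lacked labelled fibronectin entirely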
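Material – AH1F fibroblast monolayer, labelled fibronectin deposition · Reagent – labelled fibronectin 24 nM · Timing – 1 h adhesion, overnight exposure · Measured by – fluorescence at 485 nm excitation, 525 nm emission · Read-out – inhibition of fibronectin deposition signal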
* marks the source's active call; other numbers are inactive results; ? = inconclusive; . = not tested or not shown; + = active, no number.

SMILES | DENV2 CPE rescue | SIRT5 block | FGF22 binding | Xi reactivation | ARNT-TACC3 inh | FN deposition inh
C[C@@H]1CCCCO[C@@H](CN(C)C(=O)c2ccncc2)[C@H](C)CN([C@@H](C)CO)C(=O)c2cc(NS(=O)(=O)c3ccc(F)cc3)ccc2O1 | 3.8 | 0.7 | -0.2 | 0.0 | 12.9 | -9.1
O=C(Nc1cccc(C(=O)O)c1)/C(=C\c1ccco1)NC(=O)c1ccccc1 | 50.4* | -3.4 | -0.4 | 0.5 | -1.5 | 0.0
CCC(=O)NC[C@@H]1[C@@H](c2ccc(-c3ccc(OC)cc3)cc2)[C@@H](CO)N1C(C)=O | 42.1* | 2.8 | . | 0.3 | . | -13.1
C[C@H]1CN([C@@H](C)CO)C(=O)CCCn2cc(nn2)CO[C@H]1CN(C)C(=O)Nc1ccc2c(c1)OCCO2 | -7.0 | -1.3 | -0.4 | 0.1 | -1.5 | -4.6
O=S(=O)(c1ccc(F)cc1)N1CCN(C(=S)NCc2ccccc2)CC1 | 13.4 | 0.3 | 43.7* | 0.0 | -17.4 | -5.0
COc1ccccc1C1=NOC(COC(=O)c2ccc([N+](=O)[O-])cc2)C1 (centres undefined) | 0.2 | -1.6 | -0.2 | 0.0 | . | -0.7
Cc1ccc(S(=O)(=O)Nc2ccc3c(c2)C(=O)N([C@H](C)CO)C[C@H](C)[C@@H](CN(C)Cc2ccncc2)O3)cc1 | -2.4 | -1.9 | -0.1 | 0.1 | -8.3 | .
Cn1cnc2c(NCc3ccco3)ncnc21 | ? | 30.4* | -0.2 | . | 5.8 | .
C[C@@H]1CN([C@H](C)CO)C(=O)c2cc(C3=CCCCC3)cnc2O[C@H]1CN(C)C(=O)Cc1cccnc1 | -5.3 | 1.3 | -0.2 | 0.7 | + | -8.7
C[N+](C)(C)CCN1CCc2ccccc21 | 1.0 | 21.7* | -0.4 | 0.0 | . | 6.6
C[C@@H]1CN([C@@H](C)CO)C(=O)c2cc(-c3ccccc3)cnc2O[C@H]1CN(C)C(=O)C1CCCCC1 | 50.8* | -2.4 | -0.5 | -0.7 | -5.3 | .
CCOC(=O)N1CCN(Cc2ccc(O)c3ncccc23)CC1 | 0.8 | -2.0 | -0.5 | 0.5 | . | .
COc1ccc2c3c([nH]c2c1)[C@@H](CO)N(C(=O)c1cccc(F)c1)CC31CN(S(=O)(=O)c2cccs2)C1 | . | . | . | 0.3 | . | .
COc1cccc(NC(=O)N(C)C[C@@H]2Oc3cc(C#Cc4ccccc4)ccc3S(=O)(=O)N([C@@H](C)CO)C[C@H]2C)c1 | 0.0 | . | 0.1 | -0.3 | 13.1 | -8.1
CN(Cc1nccn1C)C(=O)CC1C(=O)NCCN1Cc1ccccc1C(F)(F)F (centres undefined) | 12.1 | 17.0* | 0.0 | 0.1 | 0.8 | -9.8
CC(C)CC(N)c1csc(Nc2cnccn2)n1 (centres undefined) | 2.4 | . | 43.6* | 0.4 | . | 1.5
O=C(c1ccco1)N1N=C(c2cccs2)CC1c1ccco1 (centres undefined) | 2.9 | -6.4 | -0.2 | 0.2 | 0.1 | .
O=C(NC[C@@H]1[C@@H](c2ccccc2)[C@@H](CO)N1CC1CCCC1)c1ccccc1 | 3.1 | -1.5 | 0.1 | 0.2 | 2.6 | .
CO[C@H]1CN(C)C(=O)c2ccc(NS(=O)(=O)c3ccccc3Cl)cc2OC[C@@H](C)NC[C@H]1C | . | . | . | 0.2 | . | -9.6
C[C@H]1CN([C@@H](C)CO)S(=O)(=O)c2ccc(C#CC3CCCC3)cc2O[C@@H]1CN(C)C | -6.1 | 1.7 | 0.0 | 0.5 | 9.4 | -11.4
COc1ccc(OCC(=O)NC2CCCc3ccccc32)cc1 (centres undefined) | 4.4 | . | -0.2 | 0.2 | -0.4 | -1.4
COc1cccc(NC(=O)C[C@H]2CC[C@H]3[C@H](COc4ccc(NS(=O)(=O)c5cccc(F)c5)cc4C(=O)N3C)O2)c1 | -0.8 | . | -0.1 | 0.1 | 0.9 | -15.2
Cc1cccc(NC(=O)Nc2ccc(S(=O)(=O)Nc3onc(C)c3C)cc2)c1 | 1.2 | 8.2 | 1.2 | 0.0 | -3.3 | 36.6*
Cc1ccc(S(=O)(=O)N(CC(=O)NCc2ccc(F)cc2)C(=O)N2CCN(C)CC2)cc1 | 31.0* | -1.5 | 0.0 | 0.1 | -4.3 | 0.2
O=C(NN=Cc1ccc2c(c1)OCO2)C1CC1 | 4.4 | . | 43.3* | 0.2 | -1.7 | -7.3
SMILES | DENV2 CPE rescue | SIRT5 block | FGF22 binding | Xi reactivation | ARNT-TACC3 inh | FN deposition inh
Cc1cnc(C(=O)NCc2ccc(Cl)cc2Cl)cn1 | 4.9 | 2.2 | 43.3* | 0.1 | -31.9 | .
COCC(=O)NC[C@@H]1[C@@H](c2ccc(C3=CCCC3)cc2)[C@@H](CO)N1C(=O)C1CC1 | 25.1* | 0.8 | -0.3 | 0.6 | -1.8 | -11.3
O=C(NCc1cc(F)cc(F)c1)[C@H]1[C@H](CO)[C@H]2Cn3c(cccc3=O)[C@@H]1N2C(=O)Cc1ccccn1 | -10.1 | -0.8 | 0.1 | -0.1 | 2.9 | .
COc1ccc(Cl)cc1C(=O)NNC(=O)CSc1nnc2ccccn12 | 6.8 | 0.4 | 44.3* | 0.0 | -2.3 | -15.2
Cc1c(C(=O)C(=O)NCc2cccs2)c2ccccc2n1C | 1.3 | 2.5 | 43.0* | 0.0 | -5.3 | -5.7
CC(C)CC#Cc1ccc2c(c1)O[C@@H](CN(C)C(=O)NC(C)C)[C@@H](C)CN([C@@H](C)CO)S2(=O)=O | 4.2 | 6.7 | -0.5 | -1.6 | 17.4 | .
C[C@H](CO)N1C[C@H](C)[C@@H](CN(C)C(=O)Nc2cccc3ccccc23)Oc2ccc(NS(=O)(=O)c3ccccc3)cc2C1=O | 0.0 | -3.4 | 0.2 | -0.3 | 3.8 | .
O=C(C[C@H]1C=C[C@H](NS(=O)(=O)c2ccccc2)[C@@H](CO)O1)NCc1ccccc1F | -7.4 | 1.3 | -0.4 | -0.4 | -7.0 | .
COCCNC(=O)C1(C)CCN(C(=O)Cc2ccc(OC)c(OC)c2)C1 (centres undefined) | 22.0* | . | 0.9 | 0.1 | . | 2.9
COc1ccc(S(=O)(=O)N(C)C[C@@H]2OCCCC[C@H](C)Oc3ccc(NC(=O)Nc4ccc(F)cc4)cc3C(=O)N([C@H](C)CO)C[C@H]2C)cc1 | -2.5 | 16.8* | -0.5 | 0.0 | -4.1 | 8.4
O=C(C[C@H]1C=C[C@H](NC(=O)Nc2ccccc2)[C@H](CO)O1)NCc1ccccn1 | -1.6 | 3.3 | -0.3 | 0.0 | 3.2 | .
CN1C(C(=O)NCCc2cccs2)CC2Cn3c(nc4cc(Cl)c(Cl)cc43)C21 (centres undefined) | 79.7* | . | 0.2 | -0.6 | -15.3 | 0.1
C[C@H]1CN([C@@H](C)CO)C(=O)c2cc(C3=CCCCC3)cnc2O[C@H]1CN(C)C(=O)Nc1ccc(F)cc1 | 9.5 | 0.0 | -0.2 | -0.4 | 5.3 | -14.5
